Experimental data reported in ChEMBL document CHEMBL4689842, “EUbOPEN Chemogenomics Library wave 1” (2021).

Tested on: Fibroblast
Experiment: Multiplex assay against human fibroblast
Assay type: toxicity, cell-based
In short: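 Four dyes were applied at seeding to live cells: Hoechst33342, BioTracker Green Microtubule Cytoskeleton Dye, MitoTracker Red and Annexin V Alexa Fluor 680. Imaging after compound addition used a CQ1 microscope at 37°C and 5% CO2. CellPathfinder machine-learning gating then sorted cells into Hoechst high-intensity objects or normal cells, normal cells into healthy, pyknosed or fragmented nuclei, and pyknosed cells into mitotic or apoptotic, with tubulin, mitochondrial-mass and membrane-permeability phenotypes given as per cents of healthy-nucleus cells.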

[1] = 12 h, 1 µM, compound concentration 1 uM, replicate 1
[2] = 12 h, 1 µM, compound concentration 1 uM, replicate 2
[3] = 12 h, 10 µM, compound concentration 10 uM, replicate 1
[4] = 12 h, 10 µM, compound concentration 10 uM, replicate 2
[5] = 24 h, 1 µM, compound concentration 1 uM, replicate 1
[6] = 24 h, 1 µM, compound concentration 1 uM, replicate 2
[7] = 24 h, 10 µM, compound concentration 10 uM, replicate 1
[8] = 24 h, 10 µM, compound concentration 10 uM, replicate 2

CC(C)CC(=O)Nc1[nH]nc2c1CN(C(=O)C1CCN(C)CC1)C2(C)C [PHA-793887]
Population Apoptotic (%) [1]: 81%
Population Fragmented Nuclei (%) [1]: 21%
Population Healthy Nuclei (%) [1]: 60%
Population Hoechst High Intensity Objects (%) [1]: 11%
Population Membrane Permeable-Phenotype (%) [1]: 4%
Population Mitochondria Different-Phenotype (%) [1]: 3%
Population Mitotic Cells (%) [1]: 18%
Population Normal (%) [1]: 88%
Population Pyknosed Nuclei (%) [1]: 18%
Population Tubulin-Different-Phenotype (%) [1]: 4%
Total Cell Count [1]: 233
Population Apoptotic (%) [2]: 50%
Population Fragmented Nuclei (%) [2]: 48%
Population Healthy Nuclei (%) [2]: 31%
Population Hoechst High Intensity Objects (%) [2]: 46%
Population Membrane Permeable-Phenotype (%) [2]: 22%
Population Mitochondria Different-Phenotype (%) [2]: 44%
Population Mitotic Cells (%) [2]: 50%
Population Normal (%) [2]: 53%
Population Pyknosed Nuclei (%) [2]: 20%
Population Tubulin-Different-Phenotype (%) [2]: 22%
Total Cell Count [2]: 54
Population Apoptotic (%) [3]: 73%
Population Fragmented Nuclei (%) [3]: 23%
Population Healthy Nuclei (%) [3]: 66%
Population Hoechst High Intensity Objects (%) [3]: 12%
Population Membrane Permeable-Phenotype (%) [3]: 4%
Population Mitochondria Different-Phenotype (%) [3]: 7%
Population Mitotic Cells (%) [3]: 26%
Population Normal (%) [3]: 87%
Population Pyknosed Nuclei (%) [3]: 10%
Population Tubulin-Different-Phenotype (%) [3]: 4%
Total Cell Count [3]: 277
Population Apoptotic (%) [4]: 33%
Population Fragmented Nuclei (%) [4]: 68%
Population Healthy Nuclei (%) [4]: 24%
Population Hoechst High Intensity Objects (%) [4]: 33%
Population Membrane Permeable-Phenotype (%) [4]: 20%
Population Mitochondria Different-Phenotype (%) [4]: 40%
Population Mitotic Cells (%) [4]: 66%
Population Normal (%) [4]: 66%
Population Pyknosed Nuclei (%) [4]: 7%
Population Tubulin-Different-Phenotype (%) [4]: 30%
Total Cell Count [4]: 62
Population Apoptotic (%) [5]: 71%
Population Fragmented Nuclei (%) [5]: 20%
Population Healthy Nuclei (%) [5]: 65%
Population Hoechst High Intensity Objects (%) [5]: 13%
Population Membrane Permeable-Phenotype (%) [5]: 6%
Population Mitochondria Different-Phenotype (%) [5]: 1%
Population Mitotic Cells (%) [5]: 28%
Population Normal (%) [5]: 86%
Population Tubulin-Different-Phenotype (%) [5]: 3%
Total Cell Count [5]: 225
Population Apoptotic (%) [6]: 66%
Population Fragmented Nuclei (%) [6]: 57%
Population Healthy Nuclei (%) [6]: 28%
Population Hoechst High Intensity Objects (%) [6]: 37%
Population Membrane Permeable-Phenotype (%) [6]: 16%
Population Mitochondria Different-Phenotype (%) [6]: 25%
Population Mitotic Cells (%) [6]: 33%
Population Normal (%) [6]: 62%
Population Pyknosed Nuclei (%) [6]: 14%
Population Tubulin-Different-Phenotype (%) [6]: 16%
Total Cell Count [6]: 67
Population Apoptotic (%) [7]: 61%
Population Fragmented Nuclei (%) [7]: 23%
Population Healthy Nuclei (%) [7]: 64%
Population Hoechst High Intensity Objects (%) [7]: 11%
Population Membrane Permeable-Phenotype (%) [7]: 3%
Population Mitochondria Different-Phenotype (%) [7]: 6%
Population Mitotic Cells (%) [7]: 38%
Population Normal (%) [7]: 88%
Population Pyknosed Nuclei (%) [7]: 12%
Population Tubulin-Different-Phenotype (%) [7]: 6%
Total Cell Count [7]: 284
Population Apoptotic (%) [8]: 100%
Population Fragmented Nuclei (%) [8]: 72%
Population Healthy Nuclei (%) [8]: 20%
Population Hoechst High Intensity Objects (%) [8]: 32%
Population Membrane Permeable-Phenotype (%) [8]: 0%
Population Mitochondria Different-Phenotype (%) [8]: 11%
Population Mitotic Cells (%) [8]: 0%
Population Normal (%) [8]: 67%
Population Pyknosed Nuclei (%) [8]: 6%
Population Tubulin-Different-Phenotype (%) [8]: 22%
Total Cell Count [8]: 64

C=CC(=O)Nc1cccc(Sc2nc(Nc3ccc(N4CCN(C)CC4)cc3)ncc2Cl)c1
Population Apoptotic (%) [1]: 35%
Population Fragmented Nuclei (%) [1]: 28%
Population Healthy Nuclei (%) [1]: 17%
Population Hoechst High Intensity Objects (%) [1]: 13%
Population Membrane Permeable-Phenotype (%) [1]: 5%
Population Mitochondria Different-Phenotype (%) [1]: 50%
Population Mitotic Cells (%) [1]: 65%
Population Normal (%) [1]: 86%
Population Pyknosed Nuclei (%) [1]: 53%
Population Tubulin-Different-Phenotype (%) [1]: 50%
Total Cell Count [1]: 130
Population Apoptotic (%) [2]: 69%
Population Fragmented Nuclei (%) [2]: 48%
Population Healthy Nuclei (%) [2]: 6%
Population Hoechst High Intensity Objects (%) [2]: 20%
Population Membrane Permeable-Phenotype (%) [2]: 0%
Population Mitochondria Different-Phenotype (%) [2]: 33%
Population Mitotic Cells (%) [2]: 30%
Population Normal (%) [2]: 79%
Population Pyknosed Nuclei (%) [2]: 46%
Population Tubulin-Different-Phenotype (%) [2]: 66%
Total Cell Count [2]: 63
Population Apoptotic (%) [3]: 79%
Population Fragmented Nuclei (%) [3]: 34%
Population Healthy Nuclei (%) [3]: 49%
Population Hoechst High Intensity Objects (%) [3]: 15%
Population Membrane Permeable-Phenotype (%) [3]: 6%
Population Mitochondria Different-Phenotype (%) [3]: 5%
Population Mitotic Cells (%) [3]: 20%
Population Normal (%) [3]: 84%
Population Pyknosed Nuclei (%) [3]: 15%
Population Tubulin-Different-Phenotype (%) [3]: 9%
Total Cell Count [3]: 290
Population Apoptotic (%) [4]: 100%
Population Fragmented Nuclei (%) [4]: 62%
Population Healthy Nuclei (%) [4]: 36%
Population Hoechst High Intensity Objects (%) [4]: 33%
Population Membrane Permeable-Phenotype (%) [4]: 7%
Population Mitochondria Different-Phenotype (%) [4]: 7%
Population Mitotic Cells (%) [4]: 0%
Population Normal (%) [4]: 66%
Population Pyknosed Nuclei (%) [4]: 1%
Population Tubulin-Different-Phenotype (%) [4]: 25%
Total Cell Count [4]: 116
Population Apoptotic (%) [5]: 74%
Population Fragmented Nuclei (%) [5]: 53%
Population Healthy Nuclei (%) [5]: 6%
Population Hoechst High Intensity Objects (%) [5]: 7%
Population Mitochondria Different-Phenotype (%) [5]: 57%
Population Mitotic Cells (%) [5]: 25%
Population Normal (%) [5]: 92%
Population Pyknosed Nuclei (%) [5]: 40%
Population Tubulin-Different-Phenotype (%) [5]: 71%
Total Cell Count [5]: 126
Population Apoptotic (%) [6]: 90%
Population Fragmented Nuclei (%) [6]: 70%
Population Healthy Nuclei (%) [6]: 5%
Population Hoechst High Intensity Objects (%) [6]: 23%
Population Membrane Permeable-Phenotype (%) [6]: 0%
Population Mitochondria Different-Phenotype (%) [6]: 0%
Population Mitotic Cells (%) [6]: 10%
Population Normal (%) [6]: 76%
Population Pyknosed Nuclei (%) [6]: 25%
Population Tubulin-Different-Phenotype (%) [6]: 50%
Total Cell Count [6]: 52
Population Apoptotic (%) [7]: 80%
Population Fragmented Nuclei (%) [7]: 34%
Population Healthy Nuclei (%) [7]: 50%
Population Hoechst High Intensity Objects (%) [7]: 17%
Population Membrane Permeable-Phenotype (%) [7]: 5%
Population Mitochondria Different-Phenotype (%) [7]: 5%
Population Mitotic Cells (%) [7]: 20%
Population Normal (%) [7]: 82%
Population Pyknosed Nuclei (%) [7]: 14%
Population Tubulin-Different-Phenotype (%) [7]: 11%
Total Cell Count [7]: 285
Population Apoptotic (%) [8]: 0%
Population Fragmented Nuclei (%) [8]: 65%
Population Healthy Nuclei (%) [8]: 34%
Population Hoechst High Intensity Objects (%) [8]: 34%
Population Membrane Permeable-Phenotype (%) [8]: 20%
Population Mitochondria Different-Phenotype (%) [8]: 4%
Population Mitotic Cells (%) [8]: 0%
Population Normal (%) [8]: 65%
Population Pyknosed Nuclei (%) [8]: 0%
Population Tubulin-Different-Phenotype (%) [8]: 16%
Total Cell Count [8]: 111
